# Results collected from several papers.
# Lines come from different studies, so protocols differ.
# CDK7 with cyclin H: Cyclin-dependent kinase 7, with cyclin H (CDK7, Homo sapiens, UniProt P50613)
# HTR1B: 5-hydroxytryptamine receptor 1B (HTR1B, Homo sapiens, UniProt P28222)
Structure (SMILES),target,test,conditions,inhibition
CN(C)C1CCN(CC#Cc2nn(C3CCCC3)c3nc(NCc4ccccc4)ncc23)C1 (stereo not shown),"Tyrosine-protein kinase SYK (SYK, Homo sapiens, UniProt P43405)","enzyme activity, inhibitor, FRET",1 µM,0%
CO[C@H]1/C=C/O[C@@]2(C)Oc3c(C)c(O)c4c(O)c(c(/C=N/N5CCN(C)CC5)c(O)c4c3C2=O)NC(=O)/C(C)=C\C=C\[C@H](C)[C@H](O)[C@@H](C)[C@@H](O)[C@@H](C)[C@H](OC(C)=O)[C@@H]1C,CDK7 with cyclin H,"enzyme activity, inhibitor, ADP detection",10 µM,23.1%
COc1cc(NC(C)=O)c(Cl)cc1C(=O)Nc1nccs1,HTR1B,"ligand displacement, radioligand",10 µM,-0.8%
N#Cc1cc(Cn2c(N3CCCC3)nc3ccccc32)ccc1F,HTR1B,"ligand displacement, radioligand",10 µM,-19.3%
CCN(c1cc(C#CCN2CCOCC2)cc(C(=O)NCc2c(C)cc(C)[nH]c2=O)c1C)[C@H]1CC[C@H](N(C)CCOC)CC1,"Histone-lysine N-methyltransferase EHMT2 (EHMT2, Homo sapiens, UniProt Q96KQ7)","enzyme activity, inhibitor",1 µM,7%
CC(/C=C/C=C(\C)C(=O)O[C@@H]1O[C@H](CO[C@@H]2O[C@H](CO)[C@@H](O)[C@H](O)[C@H]2O)[C@@H](O)[C@H](O)[C@H]1O)=C\C=C\C=C(C)\C=C\C=C(/C)C(=O)O[C@@H]1O[C@H](CO[C@@H]2O[C@H](CO)[C@@H](O)[C@H](O)[C@H]2O)[C@@H](O)[C@H](O)[C@H]1O,CDK7 with cyclin H,"enzyme activity, inhibitor, ADP detection",10 µM,22.8%
CS(=O)(=O)Nc1cccc(-c2csc(NC(=O)CSc3nc4nccnc4c(=O)n3CCc3ccccc3)n2)c1,"Phosphatidylinositol 4-phosphate 5-kinase type-1 beta (PIP5K1B, Homo sapiens, UniProt O14986)","enzyme activity, inhibitor",10 µM,3%
O=C(c1ccc(Cl)cc1)N(Cc1ccccc1)C1CCCCC1,HTR1B,"ligand displacement, radioligand",10 µM,-11.5%
CCN(CC)c1ccc(C2=NNC(=O)CC2C)cc1[N+](=O)[O-] (stereo not shown),"3',5'-cyclic-AMP phosphodiesterase 4D (PDE4D, Homo sapiens, UniProt Q08499)","enzyme activity, inhibitor",0.1 µM,20%
Oc1cccc(Nc2nc(-c3ccc(F)cc3F)cs2)c1,HTR1B,"ligand displacement, radioligand",10 µM,-7.1%
CC1=C(/C=C/C(C)=C/C=C/C(C)=C/C=C/C=C(C)/C=C/C=C(C)/C=C/C2=C(C)CCCC2(C)C)C(C)(C)CCC1,CDK7 with cyclin H,"enzyme activity, inhibitor, ADP detection",10 µM,19.7%
Cc1ccc(S(=O)(=O)N[C@@H](CC(=O)NC(C)(C)C)C(=O)NCc2ccccc2)cc1,"Proteasome component C5/PSMB8 (Homo sapiens, UniProt P20618+P28062)","enzyme activity, inhibitor",100 µM,≤ 50%
COc1c(C(=O)/C=C(\O)c2ccccc2)ccc2occc12,CDK7 with cyclin H,"enzyme activity, inhibitor, ADP detection",10 µM,-26%
CC(CN(C)C)C(Oc1cccc2ccccc12)c1cccs1 (stereo not shown),"Sodium-dependent dopamine transporter (Slc6a3, Rattus norvegicus, UniProt P23977)","ligand displacement, radioligand","10 µM, cell membranes",< 70%
Oc1ccc(/C=C/c2cc(O)cc(O)c2)cc1,CDK7 with cyclin H,"enzyme activity, inhibitor, ADP detection",10 µM,40%
CCN(CC)c1ccc(C2Nc3ccc(C(=O)c4ccccc4)cc3NC3=C2C(=O)CC(C)(C)C3)cc1 (stereo not shown),HTR1B,"ligand displacement, radioligand",10 µM,6%
